Our source for the folding enthalpy and Tm values is the array DNA melting data of Ke et al. (doi:10.1101/2024.01.08.574731).

Series [1] is described as follows: folding enthalpy; higher = less favourable; fluorescence melt of hairpins on a sequencing array, two-state fit. As to conditions: sodium 0.088 M. In short, it runs like this:
(§1)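 With Cy3 and quencher oligos annealed, library hairpins on a sequenced MiSeq flow cell were imaged for Cy3 fluorescence in 50 mM Na-HEPES pH 8.0, 25 mM NaCl, in 2.5 °C steps up to 60 °C. Melting temperature and folding enthalpy were derived from bootstrapped two-state fits of signals normalised to pre-quench Cy3 and to control constructs. Four replicates were combined by inverse variance, with fitted temperatures raised by 9.35 °C to match UV melts.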

Series [2] can be described thus: melting temperature; fluorescence melt of hairpins on a sequencing array, two-state fit, raised by 9.35 °C to match UV melts. As to conditions: sodium 0.088 M. In short, it runs like this:
as §1

Consider GACACAACGAAAGTTGTC (((..(((....)))))), for which the folding enthalpy in series [1] is -9.73 kcal/mol. Also, in series [2], the Tm was determined as 38.7 °C.

With GACACACCGAAAGGTGTC (((..(((....)))))), the folding enthalpy in series [1] was -8 kcal/mol. In addition, in series [2], the Tm was 37.3 °C.

GACACAGCGAAAGCTGTC (((..(((....)))))): the folding enthalpy in series [1] is -8.05 kcal/mol. For the same sequence, the Tm in series [2] is 32.3 °C.

As to GACACAGGAAACTGTACC (..((((....))))..), in series [1], the folding enthalpy is -11.1 kcal/mol. Further, in series [2], the Tm is 25.1 °C.

Consider GACACAGGAAACTGTGTC (((((((....))))))), for which, in series [1], the folding enthalpy is -47.9 kcal/mol. Further, the Tm in series [2] was 62.5 °C.

As to GACACCGAAAGGTAAGTC ((((((....)))..))), the folding enthalpy in series [1] is -20.2 kcal/mol. In series [2], the Tm is 38.5 °C.

GACACCGAAAGGTGCGTC ((((((....)))..))): in series [1], the folding enthalpy is -10.2 kcal/mol. Besides, the Tm in series [2] was 45.7 °C.

For the sequence GACACGGGAAACCATGTC ((((.((....)).)))), in series [1], the folding enthalpy was -32.9 kcal/mol. For the same sequence, the Tm in series [2] was 39.9 °C.

Regarding GACACGGGAAACCGTGCC (.(((((....))))).), the folding enthalpy in series [1] was -13.8 kcal/mol. Besides, in series [2], the Tm was found to be 48.4 °C.

With GACACTGGAAACAGTACC (..((((....))))..), the folding enthalpy in series [1] is -13 kcal/mol. Moreover, in series [2], the Tm worked out at 24.2 °C.

Take GACACTGGAAACAGTATC ((.((((....)))).)): the folding enthalpy in series [1] is -17.6 kcal/mol. In addition, the Tm in series [2] amounted to 30.4 °C.

Regarding GACAGAACGAAAGTTGTC (((..(((....)))))), the folding enthalpy in series [1] was -28.2 kcal/mol. For the same sequence, the Tm in series [2] came to 36.8 °C.

Consider GACAGACGAAAGTCAGTC (((.(((....))).))), for which the folding enthalpy in series [1] is -28.2 kcal/mol. The Tm in series [2] was determined as 51.7 °C.

As to GACAGAGGAAACCCTGTC (((((.(....).))))), in series [1], the folding enthalpy was -32.9 kcal/mol. Further, the Tm in series [2] came out at 42.5 °C.

For GACAGCGAAAGCTACGTC ((((((....)))..))), the folding enthalpy in series [1] was -13.8 kcal/mol. In addition, the Tm in series [2] worked out at 39.8 °C.

Regarding GACAGCGAAAGCTTGGTC ((((((....)))..))), the folding enthalpy in series [1] was -17.9 kcal/mol. Besides, in series [2], the Tm stood at 40 °C.

GACAGCGGAAACGCTATC ((.((((....)))).)): the folding enthalpy in series [1] was -14 kcal/mol. Also, in series [2], the Tm amounted to 36.7 °C.

Consider GACAGGAAACTGTC (((((....))))), for which the folding enthalpy in series [1] is -31.3 kcal/mol. Moreover, in series [2], the Tm was determined as 51.6 °C.

As to GACAGGGGAAACCCCATC ((..(((....)))..)), in series [1], the folding enthalpy is -13.2 kcal/mol. The Tm in series [2] was determined as 27.1 °C.

As to GACAGGGGAAACTCTGTC (((((.(....).))))), the folding enthalpy in series [1] is -35 kcal/mol. Moreover, the Tm in series [2] stood at 48.1 °C.

In the case of GACAGTACGAAAGTAGTC (((..(((....)))))), the folding enthalpy in series [1] was -16.2 kcal/mol. Further, the Tm in series [2] came out at 31.1 °C.

Regarding GACAGTGGAAACACTATC ((.((((....)))).)), the folding enthalpy in series [1] is -15.9 kcal/mol. Further, the Tm in series [2] was 29.5 °C.

Regarding GACATAGGAAACCATGTC (((((.(....).))))), the folding enthalpy in series [1] was -29.1 kcal/mol. In addition, the Tm in series [2] came out at 37.5 °C.

Regarding GACATCCCGAAAGGGGTC (((..(((....)))))), in series [1], the folding enthalpy was -11.1 kcal/mol. Also, the Tm in series [2] was 34.4 °C.

Take GACATCCGAAAGGAGGTC (((.(((....))).))): in series [1], the folding enthalpy was -40 kcal/mol. Besides, the Tm in series [2] turned out to be 57.9 °C.

Regarding GACATGAAAATGTC (((((....))))), the folding enthalpy in series [1] was -24 kcal/mol. Also, the Tm in series [2] was 50.4 °C.

In the case of GACATGACGAAAGTCGTC (((..(((....)))))), in series [1], the folding enthalpy is -10.3 kcal/mol. For the same sequence, the Tm in series [2] worked out at 41.6 °C.

Consider GACATGCCGAAAGGCGTC (((..(((....)))))), for which the folding enthalpy in series [1] is -11.1 kcal/mol. Moreover, in series [2], the Tm turned out to be 41.2 °C.

For the sequence GACATGGCGAAAGCCGTC (((..(((....)))))), the folding enthalpy in series [1] was -10.1 kcal/mol. The Tm in series [2] turned out to be 50.7 °C.

For GACATGGGAAACCATGCC (.(((((....))))).), the folding enthalpy in series [1] is -15.1 kcal/mol. Further, the Tm in series [2] came out at 42.8 °C.

As to GACATGGGAAACCATGTC (((((((....))))))), the folding enthalpy in series [1] is -42.8 kcal/mol. For the same sequence, the Tm in series [2] is 61.3 °C.

As for GACATGGGAAACTGTGTC ((((..(....)..)))), the folding enthalpy in series [1] was -28.2 kcal/mol. Further, in series [2], the Tm worked out at 37.2 °C.

Consider GACATTGCGAAAGCAGTC (((..(((....)))))), for which the folding enthalpy in series [1] is -10 kcal/mol. Moreover, the Tm in series [2] was 32.4 °C.

With GACATTGGAAACGATGTC (((((.(....).))))), the folding enthalpy in series [1] was -36.1 kcal/mol. Also, the Tm in series [2] was 46.7 °C.

For the sequence GACCAACGAAAGTTGTC (((.(((....)))))), in series [1], the folding enthalpy was -14.5 kcal/mol. Moreover, the Tm in series [2] amounted to 40.8 °C.

Regarding GACCAAGGAAACTCGGTC ((((.((....)).)))), the folding enthalpy in series [1] was -29.3 kcal/mol. For the same sequence, the Tm in series [2] is 37.8 °C.
